In ChEMBL document CHEMBL5653631, “A Potent and Selective ULK1 Inhibitor Suppresses Autophagy and Sensitizes Cancer Cells to Nutrient Stress” (iScience, 2018) one finds fold change (FC) and inhibition data, which are given here for three compounds.

SMILES strings stand for the structures.

Experiment [1] has as its target Death-associated protein kinase 3 (Homo sapiens) (UniProt O43293). The experiment is described as follows: Inhibition of human recombinant DAPK3 at 40 nM related to control ULK1.
Experiment [2] has as its target Receptor tyrosine-protein kinase erbB-4 (Homo sapiens) (UniProt Q15303). The experiment is described as follows: Inhibition of human recombinant ErbB4 at 40 nM related to control ULK1.
For experiment [3], the target named is Activated CDC42 kinase 1 (Homo sapiens) (UniProt Q07912). As to the kind of experiment: Inhibition of human recombinant ACK at 40 nM related to control ULK1. Put shortly:
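Radiometric activity assays in a panel of 327 human recombinant kinases, each run in duplicate at one inhibitor concentration. Activity remaining is expressed as percent of vehicle control, and percent inhibition is calculated as 100% minus percent activity remaining.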

The target in experiment [4] is Casein kinase I isoform gamma-2 (Homo sapiens) (UniProt P78368). The experiment is described as follows: Inhibition of human recombinant CK1g2 at 40 nM in presence of ATP by radiometric assay relative to control.
Chain of Casein kinase I isoform gamma-2 (Homo sapiens) (P78368 whole entry, looked up, canonical isoform): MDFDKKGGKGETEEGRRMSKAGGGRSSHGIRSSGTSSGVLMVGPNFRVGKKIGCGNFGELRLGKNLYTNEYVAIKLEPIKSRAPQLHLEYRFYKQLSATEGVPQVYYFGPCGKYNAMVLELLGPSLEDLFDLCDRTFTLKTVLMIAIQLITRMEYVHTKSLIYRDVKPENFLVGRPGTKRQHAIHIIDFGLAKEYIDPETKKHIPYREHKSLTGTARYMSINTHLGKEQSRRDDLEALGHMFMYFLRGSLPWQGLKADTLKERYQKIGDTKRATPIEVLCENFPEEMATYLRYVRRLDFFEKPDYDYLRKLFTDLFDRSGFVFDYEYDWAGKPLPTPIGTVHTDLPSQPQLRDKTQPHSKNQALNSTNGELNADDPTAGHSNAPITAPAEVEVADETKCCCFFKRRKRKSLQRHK
Experiment [5] has as its target Tyrosine-protein kinase JAK2 (Homo sapiens) (UniProt O60674). The experiment is described as follows: Inhibition of human recombinant JAK2 at 500 nM in presence of ATP by radiometric assay relative to control.
Experiment [6] addresses T1, Testis-specific serine/threonine-protein kinase 2 (Homo sapiens) (UniProt Q96PF2).
T1 sequence (whole entry): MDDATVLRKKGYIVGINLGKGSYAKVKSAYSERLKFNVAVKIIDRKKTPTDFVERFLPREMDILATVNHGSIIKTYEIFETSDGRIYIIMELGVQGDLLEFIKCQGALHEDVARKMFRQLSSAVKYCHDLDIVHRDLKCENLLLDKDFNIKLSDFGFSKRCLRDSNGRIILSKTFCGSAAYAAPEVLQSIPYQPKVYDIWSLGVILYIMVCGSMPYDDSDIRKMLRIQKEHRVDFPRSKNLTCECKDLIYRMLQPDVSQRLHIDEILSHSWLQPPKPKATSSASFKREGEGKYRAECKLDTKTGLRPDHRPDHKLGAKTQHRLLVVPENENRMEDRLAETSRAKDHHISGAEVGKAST
As to the kind of experiment: Inhibition of human recombinant TSSK2 at 500 nM related to control ULK1.

Experiment [7] addresses Serine/threonine-protein kinase PAK 4 (Homo sapiens) (UniProt O96013). The experiment is described as follows: Inhibition of human recombinant PAK4 at 500 nM related to control ULK1.
In experiment [8] the target is T2, TGF-beta receptor type-1 (Homo sapiens) (UniProt P36897).
T2 sequence (whole entry): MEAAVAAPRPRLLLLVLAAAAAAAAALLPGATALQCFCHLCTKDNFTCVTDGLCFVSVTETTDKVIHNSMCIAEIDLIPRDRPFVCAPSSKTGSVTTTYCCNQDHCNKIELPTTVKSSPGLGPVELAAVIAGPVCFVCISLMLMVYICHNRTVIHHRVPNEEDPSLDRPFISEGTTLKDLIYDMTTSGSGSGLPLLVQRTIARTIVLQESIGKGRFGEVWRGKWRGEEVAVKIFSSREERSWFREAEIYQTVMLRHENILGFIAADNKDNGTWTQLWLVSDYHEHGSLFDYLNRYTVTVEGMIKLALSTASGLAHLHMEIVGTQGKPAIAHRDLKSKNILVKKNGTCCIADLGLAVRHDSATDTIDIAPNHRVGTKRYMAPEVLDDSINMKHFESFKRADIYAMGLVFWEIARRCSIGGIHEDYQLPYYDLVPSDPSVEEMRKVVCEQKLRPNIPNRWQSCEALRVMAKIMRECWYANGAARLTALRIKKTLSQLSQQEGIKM
The experiment is described as follows: Inhibition of human recombinant TGFbR1 at 500 nM in presence of ATP by radiometric assay relative to control.

The target of experiment [9] is T3, Inhibitor of nuclear factor kappa-B kinase subunit epsilon (Homo sapiens) (UniProt Q14164).
T3 sequence (whole entry): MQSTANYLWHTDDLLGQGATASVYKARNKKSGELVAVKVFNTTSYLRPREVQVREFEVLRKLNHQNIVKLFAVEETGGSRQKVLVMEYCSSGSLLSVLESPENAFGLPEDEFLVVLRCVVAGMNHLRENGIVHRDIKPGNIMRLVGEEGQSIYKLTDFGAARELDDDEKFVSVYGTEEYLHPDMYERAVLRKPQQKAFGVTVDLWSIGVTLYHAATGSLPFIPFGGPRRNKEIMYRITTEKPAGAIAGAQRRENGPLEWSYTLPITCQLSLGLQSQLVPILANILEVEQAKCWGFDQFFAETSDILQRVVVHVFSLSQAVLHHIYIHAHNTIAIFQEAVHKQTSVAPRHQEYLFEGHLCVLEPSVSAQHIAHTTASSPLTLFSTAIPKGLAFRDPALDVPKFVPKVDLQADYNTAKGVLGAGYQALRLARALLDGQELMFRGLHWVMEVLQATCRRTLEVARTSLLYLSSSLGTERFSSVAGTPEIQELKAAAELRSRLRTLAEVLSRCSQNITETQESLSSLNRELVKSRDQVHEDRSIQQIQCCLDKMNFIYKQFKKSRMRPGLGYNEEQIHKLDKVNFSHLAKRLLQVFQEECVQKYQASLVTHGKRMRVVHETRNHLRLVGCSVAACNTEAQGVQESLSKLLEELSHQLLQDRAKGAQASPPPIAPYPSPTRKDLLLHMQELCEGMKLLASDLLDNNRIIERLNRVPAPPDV
The experiment is described as follows: Inhibition of human recombinant IKKe at 500 nM in presence of ATP by radiometric assay relative to control.

The target in experiment [10] is RAC-alpha serine/threonine-protein kinase (Homo sapiens) (UniProt P31749). As to the kind of experiment: Inhibition of human recombinant AKT1 at 15 nM in presence of ATP by radiometric assay relative to control. Put shortly:
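Panel of 327 recombinant human kinases in radiometric activity assays, each screened in duplicate at a single inhibitor concentration; percent activity remaining relative to vehicle control, percent inhibition taken as 100 minus activity remaining.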

Experiment [11] deals with Tyrosine-protein kinase Yes (Homo sapiens) (UniProt P07947). The experiment is described as follows: Inhibition of human recombinant YES at 15 nM related to control ULK1.
Chain of Tyrosine-protein kinase Yes (Homo sapiens) (P07947 2-543 limits assumed): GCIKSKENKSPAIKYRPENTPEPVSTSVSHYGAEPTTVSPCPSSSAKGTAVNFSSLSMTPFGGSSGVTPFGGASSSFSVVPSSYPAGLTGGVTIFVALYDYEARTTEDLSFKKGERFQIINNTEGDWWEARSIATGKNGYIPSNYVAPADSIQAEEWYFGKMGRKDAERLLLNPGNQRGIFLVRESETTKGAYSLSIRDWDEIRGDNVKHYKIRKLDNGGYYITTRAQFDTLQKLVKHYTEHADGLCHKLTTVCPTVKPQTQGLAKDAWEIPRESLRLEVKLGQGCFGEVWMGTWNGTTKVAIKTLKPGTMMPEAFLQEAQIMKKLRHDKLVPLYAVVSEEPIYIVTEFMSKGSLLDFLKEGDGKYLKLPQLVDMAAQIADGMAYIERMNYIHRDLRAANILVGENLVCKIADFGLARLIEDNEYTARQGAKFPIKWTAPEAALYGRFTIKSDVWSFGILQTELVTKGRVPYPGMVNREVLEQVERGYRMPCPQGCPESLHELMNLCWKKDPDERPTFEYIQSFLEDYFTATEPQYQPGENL
Experiment [12] concerns the target Ephrin type-A receptor 4 (Homo sapiens) (UniProt P54764). As to the kind of experiment: Inhibition of human recombinant EphA4 at 15 nM in presence of ATP by radiometric assay relative to control.
Experiment [13] has as its target Cyclin-dependent kinase 7 (Homo sapiens) (UniProt P50613). The experiment is described as follows: Inhibition of human recombinant CDK7 at 15 nM in presence of ATP by radiometric assay relative to control.

Chain of Serine/threonine-protein kinase PAK 4 (Homo sapiens) (O96013 whole entry, looked up): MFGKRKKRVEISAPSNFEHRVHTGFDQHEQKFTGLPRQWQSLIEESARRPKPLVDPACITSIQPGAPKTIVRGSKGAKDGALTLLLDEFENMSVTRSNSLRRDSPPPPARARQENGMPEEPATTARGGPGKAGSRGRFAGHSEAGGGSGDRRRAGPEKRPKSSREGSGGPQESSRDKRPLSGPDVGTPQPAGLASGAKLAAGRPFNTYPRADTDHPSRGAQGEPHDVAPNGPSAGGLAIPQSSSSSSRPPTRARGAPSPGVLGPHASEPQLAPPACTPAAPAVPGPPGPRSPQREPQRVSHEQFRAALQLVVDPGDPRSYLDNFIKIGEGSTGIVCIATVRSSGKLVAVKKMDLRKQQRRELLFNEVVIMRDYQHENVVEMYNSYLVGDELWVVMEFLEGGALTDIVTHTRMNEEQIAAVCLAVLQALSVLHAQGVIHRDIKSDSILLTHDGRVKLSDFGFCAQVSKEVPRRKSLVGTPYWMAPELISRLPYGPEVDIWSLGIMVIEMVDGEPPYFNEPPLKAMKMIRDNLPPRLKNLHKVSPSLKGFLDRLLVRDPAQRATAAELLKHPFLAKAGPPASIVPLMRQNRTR
Chain of Cyclin-dependent kinase 7 (Homo sapiens) (P50613 whole entry): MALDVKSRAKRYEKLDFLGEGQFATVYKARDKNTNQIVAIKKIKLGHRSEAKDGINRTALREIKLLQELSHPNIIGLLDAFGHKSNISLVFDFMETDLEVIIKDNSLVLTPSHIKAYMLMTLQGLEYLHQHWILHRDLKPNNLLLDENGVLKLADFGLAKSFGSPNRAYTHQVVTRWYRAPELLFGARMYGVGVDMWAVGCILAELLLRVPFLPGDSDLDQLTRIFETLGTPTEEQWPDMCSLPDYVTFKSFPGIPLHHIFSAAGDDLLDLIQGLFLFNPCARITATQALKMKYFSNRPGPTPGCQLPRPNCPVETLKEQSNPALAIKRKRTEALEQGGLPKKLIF
Chain of RAC-alpha serine/threonine-protein kinase (Homo sapiens) (P31749 whole entry): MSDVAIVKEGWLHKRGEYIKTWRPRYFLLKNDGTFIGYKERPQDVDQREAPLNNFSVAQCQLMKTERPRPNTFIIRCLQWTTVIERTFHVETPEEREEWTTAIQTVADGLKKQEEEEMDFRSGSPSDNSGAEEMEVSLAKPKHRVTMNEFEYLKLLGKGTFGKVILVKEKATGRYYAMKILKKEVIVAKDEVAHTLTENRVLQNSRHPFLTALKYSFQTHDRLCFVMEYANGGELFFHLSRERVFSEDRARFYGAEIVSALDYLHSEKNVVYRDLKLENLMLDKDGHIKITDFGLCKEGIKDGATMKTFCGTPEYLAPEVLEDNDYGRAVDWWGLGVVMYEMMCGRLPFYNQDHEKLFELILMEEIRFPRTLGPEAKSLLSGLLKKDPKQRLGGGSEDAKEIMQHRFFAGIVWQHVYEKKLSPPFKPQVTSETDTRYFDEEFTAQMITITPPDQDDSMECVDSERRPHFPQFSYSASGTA
Chain of Death-associated protein kinase 3 (Homo sapiens) (O43293 whole entry, looked up): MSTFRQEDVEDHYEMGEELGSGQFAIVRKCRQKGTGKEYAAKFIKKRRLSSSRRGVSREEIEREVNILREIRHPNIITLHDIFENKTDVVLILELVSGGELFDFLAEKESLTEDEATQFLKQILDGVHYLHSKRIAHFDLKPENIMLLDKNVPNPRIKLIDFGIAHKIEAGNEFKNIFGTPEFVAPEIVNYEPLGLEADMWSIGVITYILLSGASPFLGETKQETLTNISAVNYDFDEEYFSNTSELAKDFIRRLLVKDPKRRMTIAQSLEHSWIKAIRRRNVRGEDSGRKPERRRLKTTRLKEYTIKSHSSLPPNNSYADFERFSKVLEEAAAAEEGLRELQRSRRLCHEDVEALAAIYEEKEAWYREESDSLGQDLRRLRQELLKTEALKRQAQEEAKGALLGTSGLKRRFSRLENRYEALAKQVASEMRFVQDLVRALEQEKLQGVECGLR
Chain of Ephrin type-A receptor 4 (Homo sapiens) (P54764 whole entry): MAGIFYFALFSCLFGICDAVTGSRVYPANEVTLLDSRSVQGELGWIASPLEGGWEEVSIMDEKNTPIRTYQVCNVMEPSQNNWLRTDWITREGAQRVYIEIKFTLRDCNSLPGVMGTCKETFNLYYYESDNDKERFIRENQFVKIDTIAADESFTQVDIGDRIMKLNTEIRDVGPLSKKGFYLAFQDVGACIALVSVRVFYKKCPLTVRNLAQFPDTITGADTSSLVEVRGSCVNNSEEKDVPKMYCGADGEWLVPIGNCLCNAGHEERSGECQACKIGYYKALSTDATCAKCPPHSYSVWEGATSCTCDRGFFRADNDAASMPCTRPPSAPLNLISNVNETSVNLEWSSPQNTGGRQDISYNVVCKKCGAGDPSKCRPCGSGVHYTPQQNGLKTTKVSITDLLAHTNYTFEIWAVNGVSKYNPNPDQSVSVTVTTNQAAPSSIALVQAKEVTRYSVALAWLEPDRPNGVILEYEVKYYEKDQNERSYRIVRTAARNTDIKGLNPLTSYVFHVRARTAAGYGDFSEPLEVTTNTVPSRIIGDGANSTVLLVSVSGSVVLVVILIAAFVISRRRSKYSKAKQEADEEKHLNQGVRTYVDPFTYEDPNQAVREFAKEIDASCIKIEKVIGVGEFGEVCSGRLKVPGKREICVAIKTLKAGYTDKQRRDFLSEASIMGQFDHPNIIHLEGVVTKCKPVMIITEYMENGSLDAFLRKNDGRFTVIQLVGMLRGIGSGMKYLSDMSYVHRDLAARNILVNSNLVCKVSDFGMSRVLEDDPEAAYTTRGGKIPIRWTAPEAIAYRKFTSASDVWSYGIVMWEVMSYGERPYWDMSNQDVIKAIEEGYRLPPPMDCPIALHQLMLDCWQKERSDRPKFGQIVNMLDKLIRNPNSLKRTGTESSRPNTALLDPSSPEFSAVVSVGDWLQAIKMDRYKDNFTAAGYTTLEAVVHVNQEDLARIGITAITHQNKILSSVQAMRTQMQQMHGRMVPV
Chain of Activated CDC42 kinase 1 (Homo sapiens) (Q07912 whole entry, looked up): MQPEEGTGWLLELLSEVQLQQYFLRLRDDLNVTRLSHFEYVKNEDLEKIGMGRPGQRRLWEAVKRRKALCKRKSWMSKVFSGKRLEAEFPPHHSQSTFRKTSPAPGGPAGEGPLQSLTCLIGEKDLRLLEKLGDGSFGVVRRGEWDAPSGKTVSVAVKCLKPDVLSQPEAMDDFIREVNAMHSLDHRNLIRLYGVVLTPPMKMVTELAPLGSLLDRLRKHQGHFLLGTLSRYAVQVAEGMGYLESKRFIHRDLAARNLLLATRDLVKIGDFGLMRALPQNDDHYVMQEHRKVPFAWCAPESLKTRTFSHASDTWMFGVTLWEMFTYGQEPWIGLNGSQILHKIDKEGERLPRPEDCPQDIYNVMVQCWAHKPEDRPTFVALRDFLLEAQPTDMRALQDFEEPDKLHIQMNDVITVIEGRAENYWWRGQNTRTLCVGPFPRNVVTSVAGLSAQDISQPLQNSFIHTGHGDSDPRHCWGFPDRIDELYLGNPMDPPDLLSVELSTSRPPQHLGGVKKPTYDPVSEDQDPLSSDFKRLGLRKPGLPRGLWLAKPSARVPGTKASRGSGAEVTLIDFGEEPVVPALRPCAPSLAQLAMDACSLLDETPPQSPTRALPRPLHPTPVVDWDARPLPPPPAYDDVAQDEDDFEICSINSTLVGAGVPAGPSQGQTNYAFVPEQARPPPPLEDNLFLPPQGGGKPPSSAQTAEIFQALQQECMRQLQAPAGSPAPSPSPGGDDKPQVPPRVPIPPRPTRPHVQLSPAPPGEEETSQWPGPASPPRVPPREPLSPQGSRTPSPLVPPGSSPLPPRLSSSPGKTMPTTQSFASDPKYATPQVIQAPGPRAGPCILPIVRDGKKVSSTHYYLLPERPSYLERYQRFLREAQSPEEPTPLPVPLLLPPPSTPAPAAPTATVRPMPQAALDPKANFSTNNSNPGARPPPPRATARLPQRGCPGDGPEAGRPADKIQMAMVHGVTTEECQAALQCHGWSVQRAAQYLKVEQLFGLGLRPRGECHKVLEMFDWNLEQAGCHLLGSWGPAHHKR

One may read the inhibition as the percentage by which the read-out fell short of the control. Take `O=C(N[C@@H](C1CC1)C(F)(F)F)c1cc(-c2cnn3cc(-c4ccc(F)cc4)cnc23)cs1`: the fold change (FC) in experiment [1] came to 0.11; in experiment [2], 0; in [3] it was 0.23. Also, the inhibition in experiment [4] was found to be 5%.
Take `CNC(=O)c1ccccc1Oc1nc(Nc2cc(OC)c(OC)c(OC)c2)ncc1Br`: the inhibition amounted to 78% in experiment [5], 0% in experiment [8] and 0% in experiment [9]. For the same compound, the fold change (FC) stood at 0.03 in experiment [6] and 0.55 in experiment [7].
With `CC(C)[C@H](NC(=O)c1cc(-c2cnn3cc(-c4ccc(OCCN5CCCCC5)cc4)cnc23)cs1)C(F)(F)F`, the inhibition in [10] was 0%; in [12], 0%; in [13], 16%. In addition, the fold change (FC) in experiment [11] came to 0.86.
